Experimental data taken from ChEMBL document CHEMBL1125228, “A 3-D model for 5-HT1A-receptor agonists based on stereoselective methyl-substituted and conformationally restricted analogues of 8-hydroxy-2-(dipropylamino)tetralin” (J Med Chem, 1991).
Several values for one entry are separate records, joined by “and”; a condition that tells them apart may be missing. Equal values may be shown once.

Experiments:
Rattus norvegicus [1] = experiment: In vivo accumulation of 5-HTP in striatum of rat brain at a dose of 0.1 umol/kg.; format: functional
Summary of the method: (§1)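 Hydrochlorides given sc in the neck (5 mL/kg) to rats, either untreated or reserpine-pretreated (5 mg/kg sc, 6 h before). Decarboxylase inhibitor NSD 1015 (100 mg/kg ip or 60 mg/kg sc) given 30 min later; rats decapitated after another 30 min. Striatum, limbic system, hemispheres and brain stem dissected on ice and homogenized in 0.1 M perchloric acid with α-methyl-DOPA internal standard. DOPA, DA, 5-HTP and 5-HT measured by ion-pair reversed-phase HPLC with electrochemical detection.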

Rattus norvegicus [2] = experiment: In vivo accumulation of DOPA in limbic of rat brain at a dose of 1 umol/kg.; format: functional
Summary of the method: (§2)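 Rats, reserpine-pretreated (5 mg/kg, i.e. 9 μmol/kg sc, 6 h before) or nonpretreated, given test hydrochloride sc in the neck (injection volume 5 mL/kg). Decarboxylase inhibitor NSD 1015 (100 mg/kg ip or 60 mg/kg sc) given 30 min later; decapitation after another 30 min. Brain dissected on ice into striatum, limbic system, hemispheres, brain stem. Homogenized in 0.1 M perchloric acid with α-methyl-DOPA internal standard; DOPA measured by ion-pair reversed-phase HPLC with electrochemical detection.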

Rattus norvegicus [3] = experiment: In vivo accumulation of 5-HTP in brain stem of rat brain at a dose of 0.32 umol/kg.; format: functional; summary of the method: as §1
Rattus norvegicus [4] = experiment: In vivo accumulation of 5-HT in limbic of rat brain at a dose of 0.32 umol/kg.; format: functional; summary of the method: as §1
Rattus norvegicus [5] = experiment: In vivo accumulation of DA in striatum of rat brain at a dose of 1 umol/kg.; format: functional; summary of the method: as §1
Rattus norvegicus [6] = experiment: In vivo accumulation of DA in striatum of rat brain at a dose of 0.1 umol/kg.; format: functional; summary of the method: as §1
Rattus norvegicus [7] = experiment: In vivo accumulation of DOPA in striatum of rat brain at a dose of 1 umol/kg.; format: functional; summary of the method: as §2
Rattus norvegicus [8] = experiment: In vivo accumulation of 5-HTP in hemisphere of rat brain at a dose of 0.1 umol/kg.; format: functional; summary of the method: as §1
Rattus norvegicus [9] = experiment: In vivo accumulation of DOPA in limbic of rat brain at a dose of 0.1 umol/kg.; format: functional; summary of the method: as §2
Rattus norvegicus [10] = experiment: In vivo accumulation of 5-HT in striatum of rat brain at a dose of 1 umol/kg.; format: functional; summary of the method: as §1
Rattus norvegicus [11] = experiment: In vivo accumulation of 5-HTP in limbic of rat brain at a dose of 0.1 umol/kg.; format: functional; summary of the method: as §1
Rattus norvegicus [12] = experiment: In vivo accumulation of 5-HTP in striatum of rat brain at a dose of 0.32 umol/kg.; format: functional; summary of the method: as §1
Rattus norvegicus [13] = experiment: In vivo accumulation of 5-HT in striatum of rat brain at a dose of 0.32 umol/kg.; format: functional; summary of the method: as §1
Rattus norvegicus [14] = experiment: In vivo accumulation of DOPA in hemisphere of rat brain at a dose of 0.1 umol/kg.; format: functional; summary of the method: as §2
Rattus norvegicus [15] = experiment: In vivo accumulation of 5-HTP in brain stem of rat brain at a dose of 0.1 umol/kg.; format: functional; summary of the method: as §1
Rattus norvegicus [16] = experiment: In vivo accumulation of 5-HTP in limbic of rat brain at a dose of 0.32 umol/kg.; format: functional; summary of the method: as §1
Rattus norvegicus [17] = experiment: In vivo accumulation of 5-HTP in brain stem of rat brain at a dose of 1 umol/kg.; format: functional; summary of the method: as §1
Rattus norvegicus [18] = experiment: In vivo accumulation of DA in striatum of rat brain at a dose of 0.32 umol/kg.; format: functional; summary of the method: as §1
Rattus norvegicus [19] = experiment: In vivo accumulation of DOPA in limbic of rat brain at a dose of 0.32 umol/kg.; format: functional; summary of the method: as §2
Rattus norvegicus [20] = experiment: In vivo accumulation of DOPA in striatum of rat brain at a dose of 0.32 umol/kg.; format: functional; summary of the method: as §2
Rattus norvegicus [21] = experiment: In vivo accumulation of DOPA in brain stem of rat brain at a dose of 1 umol/kg.; format: functional; summary of the method: as §1
Rattus norvegicus [22] = experiment: In vivo accumulation of 5-HT in limbic of rat brain at a dose of 0.1 umol/kg.; format: functional, Limbic system; summary of the method: as §1
Rattus norvegicus [23] = experiment: In vivo accumulation of 5-HT in striatum of rat brain at a dose of 0.1 umol/kg.; format: functional; summary of the method: as §1
Rattus norvegicus [24] = experiment: In vivo accumulation of 5-HTP in hemisphere of rat brain at a dose of 1 umol/kg.; format: functional; summary of the method: as §1
Rattus norvegicus [25] = experiment: In vivo accumulation of DOPA in striatum of rat brain at a dose of 0.1 umol/kg.; format: functional; summary of the method: as §2
Rattus norvegicus [26] = experiment: In vivo accumulation of DOPA in brain stem of rat brain at a dose of 0.32 umol/kg.; format: functional; summary of the method: as §1
Rattus norvegicus [27] = experiment: In vivo accumulation of 5-HT in limbic of rat brain at a dose of 1 umol/kg.; format: functional; summary of the method: as §1
Rattus norvegicus [28] = experiment: In vivo accumulation of DOPA in brain stem of rat brain at a dose of 0.1 umol/kg.; format: functional; summary of the method: as §1
Rattus norvegicus [29] = experiment: In vivo accumulation of 5-HTP in hemisphere of rat brain at a dose of 0.32 umol/kg.; format: functional; summary of the method: as §1
Rattus norvegicus [30] = experiment: In vivo accumulation of DOPA in hemisphere of rat brain at a dose of 0.32 umol/kg.; format: functional; summary of the method: as §2
Rattus norvegicus [31] = experiment: In vivo accumulation of 5-HTP in limbic of rat brain at a dose of 1 umol/kg.; format: functional; summary of the method: as §1
Rattus norvegicus [32] = experiment: In vivo accumulation of 5-HTP in striatum of rat brain at a dose of 1 umol/kg.; format: functional; summary of the method: as §1
Rattus norvegicus [33] = experiment: In vivo accumulation of DOPA in brain stem of rat brain at a dose of 3.2 umol/kg.; format: functional; summary of the method: as §1
Rattus norvegicus [34] = experiment: In vivo accumulation of 5-HTP in brain stem of rat brain at a dose of 3.2 umol/kg.; format: functional; summary of the method: as §1
Rattus norvegicus [35] = experiment: In vivo accumulation of DOPA in striatum of rat brain at a dose of 3.2 umol/kg.; format: functional; summary of the method: as §2
Rattus norvegicus [36] = experiment: In vivo accumulation of 5-HT in striatum of rat brain at a dose of 3.2 umol/kg.; format: functional; summary of the method: as §1
Rattus norvegicus [37] = experiment: In vivo accumulation of DOPA in hemisphere of rat brain at a dose of 3.2 umol/kg.; format: functional; summary of the method: as §2
Rattus norvegicus [38] = experiment: In vivo accumulation of 5-HT in limbic of rat brain at a dose of 3.2 umol/kg.; format: functional; summary of the method: as §1
Rattus norvegicus [39] = experiment: In vivo accumulation of DA in striatum of rat brain at a dose of 3.2 umol/kg.; format: functional; summary of the method: as §1
Rattus norvegicus [40] = experiment: In vivo accumulation of 5-HTP in limbic of rat brain at a dose of 3.2 umol/kg.; format: functional; summary of the method: as §1
Rattus norvegicus [41] = experiment: In vivo accumulation of 5-HTP in striatum of rat brain at a dose of 3.2 umol/kg.; format: functional; summary of the method: as §1
Rattus norvegicus [42] = experiment: In vivo accumulation of DOPA in limbic of rat brain at a dose of 3.2 umol/kg.; format: functional; summary of the method: as §2
Rattus norvegicus [43] = experiment: In vivo accumulation of 5-HTP in hemisphere of rat brain at a dose of 3.2 umol/kg.; format: functional; summary of the method: as §1

Structure (SMILES) | Control (Rattus norvegicus [2]) | Control (Rattus norvegicus [3]) [%] | Control (Rattus norvegicus [4]) [%] | Control (Rattus norvegicus [5]) [%] | Control (Rattus norvegicus [7]) [%] | Control (Rattus norvegicus [10]) [%] | Control (Rattus norvegicus [12]) [%] | Control (Rattus norvegicus [13]) [%] | Control (Rattus norvegicus [16]) [%] | Control (Rattus norvegicus [17]) [%] | Control (Rattus norvegicus [18]) [%] | Control (Rattus norvegicus [19]) | Control (Rattus norvegicus [20]) [%] | Control (Rattus norvegicus [21]) [%] | Control (Rattus norvegicus [24]) [%] | Control (Rattus norvegicus [26]) [%] | Control (Rattus norvegicus [27]) [%] | Control (Rattus norvegicus [29]) [%] | Control (Rattus norvegicus [30]) [%] | Control (Rattus norvegicus [31]) [%] | other results
CCCN1CCC[C@H]2c3c(O)cccc3CC[C@@H]21 | 107.3% and 111% | 70.7 | 138.1 | 115.8 | 117.6 | 134.9 | 51.5 | 81.6 | 69.7 | 61.1 | 108.2 | 115.9% and 107.8% | 113.6 | 133.3 | 43 | 110.1 | 170.1 | 60.8 | 114 | 52.3 | Control (Rattus norvegicus [1]): 55.3%; Control (Rattus norvegicus [6]): 123.1%; Control (Rattus norvegicus [8]): 74.7%; Control (Rattus norvegicus [9]): 95.9% and 124.5%; Control (Rattus norvegicus [11]): 85.1%; Control (Rattus norvegicus [14]): 97%; Control (Rattus norvegicus [15]): 90.8%; Control (Rattus norvegicus [22]): 126.7%; Control (Rattus norvegicus [23]): 98.1%; Control (Rattus norvegicus [25]): 109.3%; Control (Rattus norvegicus [28]): 93.2%; Control (Rattus norvegicus [32]): 44.7%
CCCN1CCC[C@@H]2c3c(O)cccc3CC[C@H]21 | 85.5% and 95.2% | 76.1 | 108.1 | 129.5 | 116.2 | 113.2 | 69.9 | 107.1 | 85.1 | 65.3 | 110.6 | 91.1% and 114.1% | 109.4 | 102.9 | 51.9 | 87 | 119.3 | 70.9 | 111 | 58.5 | Control (Rattus norvegicus [33]): 125.1%; Control (Rattus norvegicus [34]): 59.9%; Control (Rattus norvegicus [35]): 99.6%; Control (Rattus norvegicus [36]): 128.8%; Control (Rattus norvegicus [37]): 119%; Control (Rattus norvegicus [38]): 144.1%; Control (Rattus norvegicus [39]): 120.2%; Control (Rattus norvegicus [40]): 50.3%; Control (Rattus norvegicus [41]): 34%; Control (Rattus norvegicus [42]): 111.4% and 118.2%; Control (Rattus norvegicus [32]): 56.3%; Control (Rattus norvegicus [43]): 50.6%
